# Screening results (PubChem)
# STAT3 act: STAT3 signaling activation | U3A cells, IL-6 STAT3-luciferase reporter, luminescence; 100% = signal with IL-6 EC80 alone | activation (% of control), % at 5.6 µM | hit rate 0.91% among 190,000;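 active = activation above the screen-wide mean of compound activation plus 3 SD, cut at about 130% in these data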;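 note: 0% = background luminescence of wells with medium and substrate only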
#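 Test system: Human STAT1-deficient U3A cells with stable STAT3-luciferase reporter | Also added: Interleukin-6, 33 ng/mL | Timing: Compound pre-incubation 1 h before IL-6, then 6 h stimulation at 37 °C | Technique: Luciferase reporter luminescence | Read-out: Percent of IL-6-only median luminescence | Benchmarks: IL-6-only wells as 100% reference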
# NF-kB expr up: compounds increasing NF-kB expression in human neuronal cells | NF-kB reporter expression; active compounds read high | fold change at 12.5 µM | hit rate 1.6% among 190,000; in the data active = fold change above about 3.3
# STAT1 blocker: reduces IFN-gamma driven STAT1 reporter signal; inhibition, % at 5.5 µM; AID 920; NIH 3T3 STAT1-luciferase reporter, luminescence; hit rate 0.35% among 200,000;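 active = inhibition above a set limit, the mean inhibition across all tested compounds plus 3 SD, cut at about 34% in these data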;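 note: 0% = IFN-gamma with DMSO and 100% = IFN-gamma with 300 µM nifuroxazide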
# STAT1 act: increases IFN-gamma driven STAT1 reporter signal; hit rate 2.6% among 200,000; NIH 3T3 STAT1-luciferase reporter, luminescence; 100% = IFN-gamma alone, no compound; activation (% of control), % at 5.5 µM; AID 932;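 active = activation above the screen-wide mean activation plus 3 SD, cut at about 130% in these data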;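 note: raw ratio to IFN-gamma control signal so 100% means no change and 0% no light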
# STAT3 inh: STAT3 signaling inhibition | U3A cells, IL-6 STAT3-luciferase reporter, luminescence; host cell line lacks STAT1 | inhibition, % at 5.5 µM | hit rate 0.89% among 190,000 | AID 862;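 active = inhibition above the mean inhibition across all screened compounds plus 3 SD, cut at about 44% in these data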;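 note: 0% = DMSO only wells and 100% = 100 µM nifuroxazide control wells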
# APP 5'UTR act: APP 5'UTR luciferase reporter activation | SH-SY5Y APP 5'UTR luciferase reporter, luminescence; zero percent = DMSO vehicle wells | activation, % at 2 µM | hit rate 1% among 190,000;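 active = activation above a set limit, based on mean plus 3 SD of controls, cut at about 140% in these data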
# Numbers without * were called inactive; · = no result given. Sampled rows, rich in hits. Any-hit rate of the full collection: about 4.9%.
SMILES,STAT3 act,NF-kB expr up,STAT1 blocker,STAT1 act,STAT3 inh,APP 5'UTR act
Cc1ccc(Nc2nc(N)c([N+](=O)[O-])c(NCc3ccco3)n2)cc1C,99,1.2,-44,139*,-1,50
CCOCCCNC(=O)C(NC(=O)Cc1cccs1)c1ccccc1 (stereo not given),96,0.98,-3,102,12,2
Cc1cc(C(=O)CCl)c(C)n1CCc1ccccc1,117,0.29,13,86,-19,-14
C/C(=N\Nc1ccc([N+](=O)[O-])cc1)c1ccco1,99,2.7,-63,156*,4,53
CC(C)N(CCO)C(=O)CCc1nnc(CCCc2ccccc2)o1,84,1.6,-8,107,24,-11
Cc1cc(C)cc(NC(=O)/C=C/c2ccc([N+](=O)[O-])s2)c1,106,1.1,13,88,-8,-53
COCCNC(=O)/C(C#N)=C/C=C/c1ccccc1[N+](=O)[O-],93,1.4,11,89,15,15
c1ccc(SCc2nc(-c3cccnc3)no2)cc1,96,3.1,-38,133*,6,46
Cn1c(C(=O)NC2CCCCC2)cc2sccc21,90,1.9,-40,137*,14,77
Clc1ccc(OCc2cc(-c3ccccc3)no2)cc1Cl,92,1.8,-10,109,15,12
Cc1cc(N)n(-c2ccccc2)n1,100,1.2,-2,102,2,2
COC(=O)C(C)(C)ONC(=O)Nc1ccccc1,96,0.97,0,100,7,-6
Cc1ccc(-c2nc3ccccc3[nH]2)cc1NC(=O)c1ccc2c(c1)OCO2,94,0.46,0,100,14,6
O=C(N/N=C/c1cc2c(cc1Cl)OCO2)c1ccccn1,93,·,-38,134*,18,23
Clc1cc(Br)ccc1OCCOCCN1CCOCC1,100,3.6*,-9,108,4,11
CCCn1cc(NC(=O)c2cc(-c3ccccc3)on2)cn1,103,3.6*,-32,130*,4,0
CNc1nc(SC(C)C(=O)Nc2ccc(Cl)c(Cl)c2)nc(N2CCOCC2)n1 (stereo not given),102,1.2,-6,106,6,-21
COc1ccc(Oc2nccc(-c3ccccc3)c2C#N)cc1,87,2.1,-32,129*,18,56
O=C(C[n+]1ccn(CCCNP2(=O)C=C(c3ccccc3)OC(c3ccccc3)=C2)c1)c1cccs1,99,1.3,-10,108,4,-16
O=C(NCCc1ccccc1)C1CCC(CNc2nc(=S)[nH]c3ccccc23)CC1 (stereo not given),99,0.95,-6,104,3,23
CC(CN1CCOCC1)OC(=O)c1ccc2c(c1)OCCO2 (stereo not given),122,2,-42,138*,-18,33
Cn1nc(C(=O)OCc2ccc(Br)cc2F)c2ccccc2c1=O,69,1.1,23,78,41,4
CCOC(=O)c1c(NC(=O)CSc2c[nH]c3ccccc23)sc2c1CCC2,107,4*,3,97,-8,-14
O=C(c1cccc(S(=O)(=O)N2CCOCC2)c1)N(Cc1ccc(F)cc1)Cc1ccco1,134*,0.81,1,98,-29,1
CCOC(=O)c1c(N2C(=O)Nc3cc(Cl)c(Cl)cc3N2O)sc2c1CCCCC2,101,1.3,4,97,0,11
SMILES,STAT3 act,NF-kB expr up,STAT1 blocker,STAT1 act,STAT3 inh,APP 5'UTR act
Cc1ccc(CSCc2nc3ccccc3[nH]2)cc1,98,1.4,-4,102,11,16
COc1ccc(C)cc1NC(=O)c1cc2c(s1)CCC2,112,1.3,-12,111,-19,14
CN=c1scc(-c2ccc([N+](=O)[O-])cc2)n1/N=C/c1ccco1,80,1.5,-21,119,30,196*
O=C(Nc1ccc(N2CCOCC2)c(Cl)c1)c1ccccc1F,98,5.1*,-41,138*,6,127
Cc1cc(NC(=S)NC(=O)C2CC2)ccc1Br,119,2.2,-43,139*,-29,48
COc1cc(/C=C2/NC(=O)N(c3cccc(Cl)c3)C2=O)ccc1O,69,2.4,-39,134*,40,-55
CC1(C)CC(=O)C2=C(C1)OC1=C(C(=O)CC(C)(C)C1)C2c1ccc(O)cc1O,99,6.2*,-16,114,5,-41
Cc1ccc(NC(=O)c2ccc([N+](=O)[O-])o2)cc1C,76,·,-56,148*,32,-44
S=c1[nH]nc(-c2ccccc2)n1/N=C/c1ccc(-c2ccccc2Cl)o1,102,4.5*,1,99,3,-5
COC(=O)c1ccc(C)c(NS(=O)(=O)c2ccc(OC)cc2)c1,120,4*,0,103,-24,-94
COc1cc2c(cc1NC(=O)C1CCCO1)oc1ccccc12 (stereo not given),166*,5.6*,-51,147*,-76,162*
COc1ccc(C(=O)c2ccc(N(C)C)cc2)c2ccccc12,95,2.4,-5,104,7,-92
COc1cccc(C(=O)Oc2c(CN3CCOCC3)cc(Cl)c3cccnc23)c1,96,4.6*,-2,102,7,-38
O=C(Nc1ccc(NC(=O)c2sc3ccccc3c2Cl)cc1)c1ccco1,92,0.99,1,99,8,-2
COC(=O)c1ccc2c(=O)n(CCCCCC(=O)NC(C)C)c(=O)[nH]c2c1,97,1,-5,104,7,7
CC(C)C1COC(c2cccc3ccccc23)=N1 (stereo not given),92,3.7*,-47,143*,7,103
COc1ccc(Br)cc1C(=O)Nc1cccc(NC(=O)c2ccco2)c1,82,0.3,6,94,24,-24
CC(C)Cc1nnc(NC(=O)CCc2c[nH]c3ccccc23)s1,111,1.2,-7,106,-8,13
Cc1ccccc1CC1(CO)CCCN(C(=O)CCCN2CCCCC2=O)C1 (stereo not given),106,1.5,-7,105,-3,13
Cc1cc(C(=O)CN2C(=O)C3CC=CCC3C2=O)c(C)n1-c1ccccc1 (stereo not given),90,2.2,-43,138*,18,184*
Cc1cc(C)cc(OCC(=O)Nc2ccc3c(c2)OCO3)c1,83,1.1,-2,100,22,-4
COc1ccccc1NC(=O)CSc1nnc(CCNC(=O)c2ccc(C)cc2)n1C,106,1.3,-7,104,-1,-1
Cc1ccc(-c2nn(-c3ccccc3)cc2CO)o1,96,3.8*,-50,148*,7,98
CC(=O)NC1(C(F)(F)F)N=C(c2ccccc2)NC1=O (stereo not given),92,0.98,-1,101,9,17
Clc1ccc(-c2csc(N3CCC(c4ccccc4)C3)n2)cc1 (stereo not given),101,2.4,-35,132*,0,10
